Data set [1] has as its target Tyrosine-protein kinase JAK2 (Homo sapiens) (UniProt O60674). In words: Inhibition of JAK2 at 1 uM. In a few lines: (§1)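 KINOMEScan competition-binding panel of 442 kinases (386 nonmutant) tested at 1 μM. Binding is read as percent of control ligand competition; <10% of control counts as a hit for the S(10) score.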
Data set [2] addresses Vascular endothelial growth factor receptor 1 (Homo sapiens) (UniProt P17948). In words: Inhibition of FLT1 at 1 uM. Put shortly: as §1
Data set [3] deals with Mus musculus. In words: Toxicity in CrTacNCr-Fox1(nu) athymic mouse assessed as body weight loss at 50 to 100 mg/kg, po administered 10 days post implantation daily for 7 days. The format is organism-based. More on the design: dose 50-100 mg/kg, route oral. Conditions: in vivo.
A short description of data set [4]: AUC (infinity) in Sprague-Dawley rat at 5 mg/kg, iv. The format is ADME, organism-based. More on the design: time infinity, dose 5 mg/kg, route intravenous. Conditions: plasma. In a few lines:
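Female Sprague–Dawley rats dosed iv at 5 mg/kg in 10% DMSO, 5% Tween 20, 85% saline, 0.3% 1 M HCl. Serial tail-vein bleeds at 15, 30 min and 2, 4, 6, 24 h. Plasma was methanol-precipitated with olomoucine internal standard, then analysed by LC–MS (positive ESI MRM).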

Data set [5] in a line: Lipophilicity, log D of the compound. The format is physicochemical. The note with it: octanol/water.
Data set [6] concerns Mus musculus. In words: Volume of distribution in Balb/C mouse at 5 mg/kg, iv and 5 mg/kg, po. The format is ADME, organism-based. Conditions: in vivo. Put shortly: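 Female Balb/C mice given 5 mg/kg po or iv in 10% DMSO, 5% Tween 20 in saline. Killed at 5, 15, 30 min and 1, 2, 4, 6, 24 h; plasma from cardiac blood. Methanol protein precipitation with olomoucine internal standard, then LC-MS (reverse-phase C18, positive ESI MRM).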

Data set [7] relates to Plasma. Nature of the data set: Plasma protein binding in mouse. In kind it is ADME, cell-free.
For data set [8], the target named is T1, Cytochrome P450 2A6 (Homo sapiens, UniProt P11509).
T1 sequence (P11509 whole entry): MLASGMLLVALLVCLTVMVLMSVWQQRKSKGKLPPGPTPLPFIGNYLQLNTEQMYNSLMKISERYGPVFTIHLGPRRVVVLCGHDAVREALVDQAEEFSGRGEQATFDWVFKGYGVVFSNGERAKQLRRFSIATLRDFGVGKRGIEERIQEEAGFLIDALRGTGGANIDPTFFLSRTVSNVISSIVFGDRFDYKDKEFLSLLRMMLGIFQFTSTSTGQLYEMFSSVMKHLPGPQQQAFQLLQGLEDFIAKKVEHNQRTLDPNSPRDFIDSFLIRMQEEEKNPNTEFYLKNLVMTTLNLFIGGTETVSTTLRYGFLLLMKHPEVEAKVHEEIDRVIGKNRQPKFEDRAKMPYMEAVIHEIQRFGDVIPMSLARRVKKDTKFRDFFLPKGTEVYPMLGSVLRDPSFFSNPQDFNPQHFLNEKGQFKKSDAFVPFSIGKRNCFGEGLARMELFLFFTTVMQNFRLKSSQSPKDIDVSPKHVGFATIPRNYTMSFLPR
Nature of the data set: Inhibition of human liver microsome CYP2A6 by LC-MS-MS analysis. In kind it is ADME. Put shortly:
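Pooled human liver microsomes (50 donors) at 0.5 mg/mL protein, incubated for 10 min with isoform-selective probe substrates. Metabolite formation was detected by LC–MS/MS with positive ESI.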
(In general: Microsomes from liver hold many membrane-bound enzymes, among them those of drug oxidation.)

For data set [9], the target named is T2, Cytochrome P450 1A2 (Homo sapiens, UniProt P05177).
T2 sequence (P05177 whole entry): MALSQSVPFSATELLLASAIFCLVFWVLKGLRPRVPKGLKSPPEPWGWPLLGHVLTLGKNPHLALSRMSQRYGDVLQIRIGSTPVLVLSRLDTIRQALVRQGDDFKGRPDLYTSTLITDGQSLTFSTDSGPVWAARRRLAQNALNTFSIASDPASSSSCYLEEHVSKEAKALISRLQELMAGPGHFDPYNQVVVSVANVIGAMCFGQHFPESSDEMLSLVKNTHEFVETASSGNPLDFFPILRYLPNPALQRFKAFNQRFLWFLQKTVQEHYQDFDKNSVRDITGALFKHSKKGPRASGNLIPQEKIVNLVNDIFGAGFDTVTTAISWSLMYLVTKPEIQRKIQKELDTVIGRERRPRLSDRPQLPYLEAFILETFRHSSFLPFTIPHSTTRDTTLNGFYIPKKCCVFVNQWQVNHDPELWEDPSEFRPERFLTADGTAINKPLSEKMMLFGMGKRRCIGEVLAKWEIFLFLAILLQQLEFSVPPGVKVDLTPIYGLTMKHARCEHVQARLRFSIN
In words: Inhibition of human liver microsome CYP1A2 by LC-MS-MS analysis.

Data set [10] in a line: Metabolic stability in mouse liver microsomes assessed as parent compound metabolism after 30 mins by LC-MS analysis. In kind it is ADME, Microsome. Conditions: read-out: Drug metabolism. Put shortly:
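Male CD1 mouse liver microsomes (1 mg/mL protein) incubated with 10 μM compound plus NADPH 1 mM, UDPGA 2.5 mM and MgCl2 3 mM in 10 mM PBS at 37 °C for 0 and 30 min. NADPH/UDPGA-free controls included. LC–MS quantitation of remaining compound; reported as percent parent metabolized after 30 min.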

Vascular endothelial growth factor receptor 1 (Homo sapiens), sequence (P17948 whole entry): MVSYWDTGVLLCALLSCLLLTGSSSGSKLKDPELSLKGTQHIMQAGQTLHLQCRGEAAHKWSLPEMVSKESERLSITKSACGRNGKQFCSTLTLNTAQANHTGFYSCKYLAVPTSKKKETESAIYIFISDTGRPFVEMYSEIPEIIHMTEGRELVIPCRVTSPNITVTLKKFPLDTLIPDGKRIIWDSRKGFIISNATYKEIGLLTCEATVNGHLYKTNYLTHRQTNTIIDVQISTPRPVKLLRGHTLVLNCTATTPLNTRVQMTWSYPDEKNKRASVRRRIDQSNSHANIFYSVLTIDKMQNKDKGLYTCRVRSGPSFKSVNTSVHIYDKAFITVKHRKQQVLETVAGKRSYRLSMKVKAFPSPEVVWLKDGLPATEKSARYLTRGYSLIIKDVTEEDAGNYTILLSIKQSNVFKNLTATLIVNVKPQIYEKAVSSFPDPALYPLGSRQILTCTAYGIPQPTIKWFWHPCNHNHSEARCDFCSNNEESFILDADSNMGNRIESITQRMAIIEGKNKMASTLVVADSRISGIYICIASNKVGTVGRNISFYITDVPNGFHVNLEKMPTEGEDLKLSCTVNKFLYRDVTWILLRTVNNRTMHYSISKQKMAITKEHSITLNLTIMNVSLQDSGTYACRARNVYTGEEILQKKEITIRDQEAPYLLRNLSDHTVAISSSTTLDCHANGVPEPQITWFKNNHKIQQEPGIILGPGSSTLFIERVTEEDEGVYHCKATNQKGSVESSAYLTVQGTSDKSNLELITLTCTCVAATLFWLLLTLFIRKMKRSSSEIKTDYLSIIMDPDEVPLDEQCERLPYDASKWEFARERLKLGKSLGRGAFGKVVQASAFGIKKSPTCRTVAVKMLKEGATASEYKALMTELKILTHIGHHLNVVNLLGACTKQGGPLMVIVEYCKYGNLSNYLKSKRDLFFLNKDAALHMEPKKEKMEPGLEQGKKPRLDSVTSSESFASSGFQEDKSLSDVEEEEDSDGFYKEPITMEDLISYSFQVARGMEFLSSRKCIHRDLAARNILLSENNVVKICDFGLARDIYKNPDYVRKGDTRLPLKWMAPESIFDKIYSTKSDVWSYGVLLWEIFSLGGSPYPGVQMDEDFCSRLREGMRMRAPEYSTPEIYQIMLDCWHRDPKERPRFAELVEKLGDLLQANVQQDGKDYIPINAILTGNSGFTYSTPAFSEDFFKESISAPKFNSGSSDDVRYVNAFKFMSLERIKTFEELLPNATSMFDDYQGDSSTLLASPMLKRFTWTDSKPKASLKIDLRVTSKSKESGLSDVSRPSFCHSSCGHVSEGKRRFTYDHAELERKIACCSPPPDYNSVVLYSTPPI
Tyrosine-protein kinase JAK2 (Homo sapiens), sequence (O60674 whole entry): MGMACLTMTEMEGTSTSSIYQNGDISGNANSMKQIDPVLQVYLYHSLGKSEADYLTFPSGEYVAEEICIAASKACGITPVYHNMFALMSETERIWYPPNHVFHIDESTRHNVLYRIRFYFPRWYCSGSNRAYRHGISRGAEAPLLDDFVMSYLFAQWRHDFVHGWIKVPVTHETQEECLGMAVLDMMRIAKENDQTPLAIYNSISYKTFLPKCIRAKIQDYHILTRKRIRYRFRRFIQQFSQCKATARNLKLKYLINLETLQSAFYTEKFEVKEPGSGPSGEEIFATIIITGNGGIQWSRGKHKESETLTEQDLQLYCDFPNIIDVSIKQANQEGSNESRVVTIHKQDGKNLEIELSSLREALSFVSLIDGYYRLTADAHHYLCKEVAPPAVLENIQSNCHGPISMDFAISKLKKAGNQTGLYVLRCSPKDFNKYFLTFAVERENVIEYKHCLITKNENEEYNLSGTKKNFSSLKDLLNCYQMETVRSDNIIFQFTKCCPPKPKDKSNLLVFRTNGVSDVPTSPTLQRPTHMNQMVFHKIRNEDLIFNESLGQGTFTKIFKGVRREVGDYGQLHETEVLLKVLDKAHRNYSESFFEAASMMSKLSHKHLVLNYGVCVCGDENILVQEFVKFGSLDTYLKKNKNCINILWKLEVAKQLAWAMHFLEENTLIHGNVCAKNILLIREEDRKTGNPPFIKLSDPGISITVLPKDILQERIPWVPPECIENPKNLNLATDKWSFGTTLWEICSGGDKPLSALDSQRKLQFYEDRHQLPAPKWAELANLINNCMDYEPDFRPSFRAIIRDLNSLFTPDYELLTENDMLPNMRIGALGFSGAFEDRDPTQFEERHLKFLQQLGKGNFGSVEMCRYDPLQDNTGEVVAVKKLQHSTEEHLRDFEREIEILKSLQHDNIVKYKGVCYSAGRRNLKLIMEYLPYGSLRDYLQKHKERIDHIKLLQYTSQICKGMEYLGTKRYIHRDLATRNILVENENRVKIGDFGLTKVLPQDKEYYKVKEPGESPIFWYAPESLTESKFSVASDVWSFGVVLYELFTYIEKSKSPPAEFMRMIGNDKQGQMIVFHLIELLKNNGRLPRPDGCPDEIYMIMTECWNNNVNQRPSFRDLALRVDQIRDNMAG

Regarding `Cc1nn(C)cc1-c1nc2c(N3CCN(Cc4ccc(Cl)cc4)CC3)c(Cl)cnc2[nH]1` [MOBINITINIB], the results for the inhibition in data set [1] and in data set [2] were 1.3% and 0.3%, respectively. Moreover, the Activity entry in data set [3] is given as “Non-toxic”. The AUC(0-inf) (as a rule, total exposure, with the tail of the curve extrapolated) in data set [4] turned out to be 39.9 µM·h. Also, the log distribution coefficient (logD) – broadly, lipophilicity at a set pH, counting ionised and neutral species – in [5] came to 3.84. The Vd in [6] worked out at 3.3 L/kg. Besides, the PPB in data set [7] is recorded as 97.3%. For the same compound, the 50% inhibitory concentration (IC50) in [8] and in [9] was above 10 µM in each case. Further, the metabolised at 0.5 h in data set [10] amounted to 34%.

(Values after ChEMBL document CHEMBL2203264, “Optimization of imidazo[4,5-b]pyridine-based kinase inhibitors: identification of a dual FLT3/Aurora kinase inhibitor as an orally bioavailable preclinical development candidate for the treatment of acute myeloid leukemia” (J Med Chem, 2012).)
